This note sets out measurements from article PMC4102658 (Circulation. Cardiovascular imaging, 2014).

In the assay the target is T1, fibrin (Rattus norvegicus, UniProt P02680+P06399+P14480).
T1 sequence (P06399 20-550 isoform P06399-2 limits assumed): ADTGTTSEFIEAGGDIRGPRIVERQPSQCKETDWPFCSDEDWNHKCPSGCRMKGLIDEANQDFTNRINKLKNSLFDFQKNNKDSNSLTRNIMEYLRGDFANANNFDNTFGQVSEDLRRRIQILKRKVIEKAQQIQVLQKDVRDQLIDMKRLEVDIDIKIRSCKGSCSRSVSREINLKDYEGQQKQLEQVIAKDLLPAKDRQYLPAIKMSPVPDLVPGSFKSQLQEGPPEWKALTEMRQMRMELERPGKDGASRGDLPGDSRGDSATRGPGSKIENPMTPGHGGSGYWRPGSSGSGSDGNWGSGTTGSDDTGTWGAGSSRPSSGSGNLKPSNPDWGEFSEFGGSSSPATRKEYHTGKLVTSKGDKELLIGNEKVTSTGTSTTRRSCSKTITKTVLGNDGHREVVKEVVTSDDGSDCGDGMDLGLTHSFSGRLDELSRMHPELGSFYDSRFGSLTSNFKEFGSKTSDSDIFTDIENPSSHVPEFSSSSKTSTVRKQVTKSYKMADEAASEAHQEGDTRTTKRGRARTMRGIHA
T1 sequence (P14480 33-479 limits assumed): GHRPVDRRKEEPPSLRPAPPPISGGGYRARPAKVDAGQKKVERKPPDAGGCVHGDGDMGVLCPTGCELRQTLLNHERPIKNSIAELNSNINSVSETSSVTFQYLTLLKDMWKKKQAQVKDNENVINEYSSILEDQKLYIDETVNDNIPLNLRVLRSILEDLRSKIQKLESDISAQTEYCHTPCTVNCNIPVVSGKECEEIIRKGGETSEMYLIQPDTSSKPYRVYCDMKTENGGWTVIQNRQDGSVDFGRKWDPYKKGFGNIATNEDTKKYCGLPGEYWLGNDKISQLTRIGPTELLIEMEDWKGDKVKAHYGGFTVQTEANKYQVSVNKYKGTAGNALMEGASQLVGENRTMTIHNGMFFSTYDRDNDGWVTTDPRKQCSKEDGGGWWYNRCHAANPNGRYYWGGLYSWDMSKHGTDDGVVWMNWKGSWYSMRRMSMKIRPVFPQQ
T1 sequence (P02680 26-437 isoform P02680-2 limits assumed): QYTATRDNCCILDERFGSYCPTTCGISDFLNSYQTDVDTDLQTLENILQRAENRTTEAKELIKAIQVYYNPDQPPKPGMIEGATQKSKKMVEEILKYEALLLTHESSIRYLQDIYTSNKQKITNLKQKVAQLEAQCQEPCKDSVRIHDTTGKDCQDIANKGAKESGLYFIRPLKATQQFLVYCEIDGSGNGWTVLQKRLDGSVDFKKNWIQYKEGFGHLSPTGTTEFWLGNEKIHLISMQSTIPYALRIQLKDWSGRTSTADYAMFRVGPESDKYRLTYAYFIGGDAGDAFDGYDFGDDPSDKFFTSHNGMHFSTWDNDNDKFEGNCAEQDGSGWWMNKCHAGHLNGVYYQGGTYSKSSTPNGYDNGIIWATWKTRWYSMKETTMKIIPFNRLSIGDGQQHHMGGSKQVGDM
The assay can be described thus: brain autoradiography, embolic stroke with rtPA or vehicle. As to conditions: rtPA-treated animals. The assay is classed as in vivo. Summed up: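 Rats with embolic clot in ICA/MCA got ~300 μCi probe (0.3–0.4 mL, saline flush) 15–30 min after surgery. About 1 h after clot injection they received rtPA (10 mg/kg i.v., 10% bolus, 90% infused over 30 min) or 1 mL saline. Euthanised after 45 min baseline plus 90 min PET. 2 mm brain sections autoradiographed; ipsilateral/contralateral ICA-MCA ROI activity ratio; mean ± S.E.M.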

With “rtPA: recombinant tissue plasminogen activator (alteplase), thrombolytic treatment”, the “ipsilateral to contralateral ICA-MCA ratio by autoradiography with FBP7” value is given as around 1.
